Published values pooled from the literature.
Compare with care: the assays were run in different laboratories.
Target: Fibroblast growth factor receptor 4 (FGFR4, Homo sapiens, UniProt P22455)

Structure (SMILES) | read-out | mode | technique | tested at | quantity | result
Cc1nn(C)cc1-c1nc2c(N3CCN(Cc4ccc(Cl)cc4)CC3)c(Cl)cnc2[nH]1 | binding |  | competition with immobilised ligand | 1 µM | remaining binding | 68%
CC(C)(C)c1cc(C=C(C#N)C#N)cc(Br)c1O | enzyme activity | inhibitor |  | 0.5 µM | remaining activity | 98%
COc1cc(Nc2ncc(F)c(Nc3ccc4c(n3)NC(=O)C(C)(C)O4)n2)cc(OC)c1OC | binding |  | competition with immobilised ligand | 10 µM | inhibition | 97%
Cn1cc(-c2cccc(N3CCc4c(sc5c4CC(C)(C)C5)C3=O)c2CO)cc(Nc2ccncn2)c1=O | enzyme activity | inhibitor |  | 1 µM | inhibition | -2%
C#Cc1n[nH]c2c(-c3cn([C@@H](C)c4ccccn4)c(=O)[nH]c3=O)cc(F)cc12 | enzyme activity | inhibitor |  | 0.1 µM | inhibition | 7.2%
COc1ncccc1-c1cnn2ccc(N3CCN(C(=O)OC(C)C)CC3)nc12 | binding |  | competition with immobilised ligand | 1 µM | remaining binding | 60%
Cn1cc(-c2cc(F)cc(N3CCn4c(cc5c4CCCC5)C3=O)c2CO)cc(Nc2ccc(N3CCN(C4COC4)CC3)cn2)c1=O | enzyme activity | inhibitor |  | 0.1 µM | inhibition | 2%
O=c1[nH]c2ccccc2n1C1CCN(Cc2ccc(-c3[nH]c4cc5ncnc5cc4nc3-c3ccccc3)cc2)CC1 | cell-free assay |  |  | 0.5 µM | remaining signal | 97.2%
Nc1ncc(-c2nc(N3CCOCC3)nc(N3CCOCC3)n2)c(C(F)F)n1 | cell-free assay |  | competition with immobilised ligand | 10 µM | remaining binding | 100%
Cn1cncc1[C@](O)(COc1ccc(C#N)cc1-c1ccc(OC(F)(F)F)cc1)c1ccc(C#N)cc1 | cell-free assay |  | competition with immobilised ligand | 1 µM | remaining binding | 100%
COCc1c(-c2cc3cc(C)cc(OC)c3s2)c2c(N)ncnn2c1CN1CCNC(=O)C1 | cell-free assay |  | competition with immobilised ligand | 1 µM | inhibition | 99.9%
C#Cc1n[nH]c2c(-c3cn([C@@H](C)c4ccccc4)c(=O)[nH]c3=O)cc(F)cc12 | enzyme activity | inhibitor |  | 0.1 µM | inhibition | 0%
N#CC1(c2ccccn2)CCN(Cc2cc(C(=O)O)c(=O)n3ccccc23)CC1 | cell-free assay |  | competition with immobilised ligand | 1 µM | remaining binding | 100%
